Experimental data from ChEMBL document CHEMBL4390654, “Microwave-assisted solid-phase synthesis of antisense acpP peptide nucleic acid-peptide conjugates active against colistin- and tigecycline-resistant E. coli and K. pneumoniae” (Eur J Med Chem, 2019).
Square brackets hold non-standard residues; d marks the D form. Peptide text beside a SMILES is read from it. * marks the point of attachment. X3 = CC[C@H](C)[C@@H](C(=O)*)N(C(=O)[C@H](CCCNC(=N)N)NC(=O)CCCCCNC(=O)[C@@H](N)CCCNC(=N)N)C(=O)[C@H](CCCNC(=N)N)NC(=O)CCCCCNC(=O)[C@@H](N)CCCNC(=N)N; Ahx = NCCCCCC(=O)O

Key:
[1] = test system: Escherichia coli; test: Antibacterial activity against Escherichia coli lacking a functional SbmA assessed as reduction in microbial growth incubated for 20 hrs
Outline: (§1)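 Broth microdilution MIC after a modified Hancock protocol for cationic peptides, in non-binding polystyrene plates. Inoculum ~2 × 10^5 CFU/mL in Mueller-Hinton broth with Mg²⁺ and Ca²⁺ at 4 mg/L each. Compounds dissolved in water, diluted in 0.01% acetic acid, 0.2% BSA (final), added as 10× aliquots. Covered plates incubated 20 h at 35 °C (± 2 °C) with shaking at 220 rpm. MIC read as lowest inhibiting concentration.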

[2] = test system: Escherichia coli; test: Antibacterial activity against Escherichia coli ATCC 25922 assessed as reduction in microbial growth incubated for 20 hrs; type: functional; conditions: ATCC 25922, 20 h
Outline: (§2)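 Broth microdilution MIC (modified Hancock protocol) in non-binding polystyrene plates. Inoculum ~2 × 10^5 CFU/mL in Mueller-Hinton broth with Mg²⁺ and Ca²⁺ at 4 mg/L each. Compounds dissolved in water, diluted in 0.01% acetic acid/0.2% BSA (final), added as 10× stocks. Covered plates incubated 20 h at 35 °C (± 2 °C) with 220 rpm circular shaking before MIC read.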

[3] = test system: Pseudomonas aeruginosa; test: Antibacterial activity against Pseudomonas aeruginosa PAO1 assessed as reduction in microbial growth incubated for 20 hrs; type: functional; conditions: PAO1, 20 h; outline: as §1
[4] = test system: Klebsiella pneumoniae; test: Antibacterial activity against multi-drug resistant Klebsiella pneumoniae NMI 3081/09 assessed as reduction in microbial growth incubated for 20 hrs; type: functional; outline: as §2
[5] = test system: Acinetobacter baumannii; test: Antibacterial activity against Acinetobacter baumannii ATCC 19606 assessed as reduction in microbial growth incubated for 20 hrs; type: functional; conditions: ATCC 19606 = CIP 70.34 = JCM 6841, 20 h; outline: as §1
[6] = Hemolytic activity against RBC (unknown origin) at 100 uM; type: ADME, cell-based, Erythrocyte; conditions: red blood cells (erythrocytes); read-out: Activity
[7] = test system: Escherichia coli; test: Antibacterial activity against multi-drug resistant Escherichia coli NMI 3548/14 assessed as reduction in microbial growth incubated for 20 hrs; type: functional; outline: as §2
[8] = test system: Klebsiella pneumoniae; test: Antibacterial activity against Klebsiella pneumoniae ATCC 13883 assessed as reduction in microbial growth incubated for 20 hrs; type: functional; conditions: ATCC 13883, 20 h; outline: as §1
[9] = test system: Klebsiella pneumoniae; test: Antibacterial activity against multi-drug resistant Klebsiella pneumoniae NMI 2697/14 assessed as reduction in microbial growth incubated for 20 hrs; type: functional; outline: as §2
[10] = test system: Escherichia coli; test: Antibacterial activity against multi-drug resistant Escherichia coli NMI 3898/15 assessed as reduction in microbial growth incubated for 20 hrs; type: functional; conditions: NMI 3898/15, 20 h; outline: as §2
[11] = test system: Staphylococcus aureus; test: Antibacterial activity against Staphylococcus aureus ATCC 29213 assessed as reduction in microbial growth incubated for 20 hrs; type: functional; conditions: ATCC 29213, 20 h; outline: as §1

Row | Molecule | MIC [1] | MIC [2] | MIC [3] | MIC ([4]; NMI 3081/09, 20 h) | MIC [5] | hemolysis at 100 µM [6] | MIC ([7]; NMI 3548/14, 20 h) | MIC [8] | MIC ([9]; NMI 2697/14, 20 h) | MIC [10] | MIC [11] | MIC [4] | MIC [7] | MIC [9]
1 | CC[C@H](C)[C@H](NC(=O)[C@H](CCCCN)NC(=O)[C@H]([C@@H](C)CC)N(C(=O)[C@H](CCCNC(=N)N)NC(=O)CCCCCNC(=O)[C@@H](N)CCCNC(=N)N)C(=O)[C@H](CCCNC(=N)N)NC(=O)CCCCCNC(=O)[C@@H](N)CCCNC(=N)N)C(=O)N[C@@H](CC(C)C)C(=O)N[C@@H](Cc1ccccc1)C(=O)N[C@@H](CCC(N)=O)C(=O)N[C@@H](CC(N)=O)C(=O)N[C@@H](CCCNC(=N)N)C(=O)N[C@@H](CCCNC(=N)N)C(=O)N[C@@H](CCSC)C(=O)N[C@@H](CCCCN)C(=O)N[C@@H](Cc1c[nH]c2ccccc12)C(=O)N[C@@H](CCCCN)C(=O)N[C@@H](CCCCN)C(=O)N[C@@H](CSC1CC(=O)N(CCC(=O)NCCOCCOC(=O)N[C@@H](CS)C(=O)N[C@H](C(=O)N[C@@H](CS)C(=O)N[C@@H](C)C(=O)N[C@H](C(=O)N[C@@H](C)C(=O)N[C@@H](CS)C(=O)N[C@H](C(=O)N[C@@H](CS)C(=O)N[C@H](C(N)=O)[C@@H](C)O)[C@@H](C)O)[C@@H](C)O)[C@@H](C)O)C1=O)C(N)=O (stereo partly drawn) | 8 to 16 µg/mL | 8 µg/mL | 32 to 64 µg/mL | > 64 µg/mL | 16 µg/mL | < 1% | 16 to 32 µg/mL | 2 to 4 µg/mL | > 64 µg/mL | 32 to 64 µg/mL | > 64 µg/mL | – | – | –
2 | CC[C@H](C)[C@H](NC(=O)[C@@H]1CCCN1C(=O)[C@H](CCCNC(=N)N)NC(=O)[C@@H]1CCCN1C(=O)[C@H](Cc1cnc[nH]1)NC(=O)[C@H](CO)NC(=O)[C@@H](NC(=O)[C@@H]1CCCN1C(=O)[C@H](CCCNC(=N)N)NC(=O)[C@@H]1CCCN1C(=O)[C@H](CO)NC(=O)[C@H](Cc1ccc(O)cc1)NC(=O)[C@@H]1CCCN1C(=O)[C@H](CCCNC(=N)N)NC(=O)[C@@H]1CCCN1C(=O)[C@H](CCCNC(=N)N)NC(=O)CCCCCNC(=O)[C@@H](N)CCCNC(=N)N)[C@@H](C)O)C(=O)N[C@@H](CCCNC(=N)N)C(=O)N[C@H](C(=O)N[C@@H](CS)C(=O)N[C@H](C(=O)N[C@@H](CS)C(=O)N[C@H](C(=O)N[C@H](C(=O)N[C@@H](C)C(=O)N[C@@H](CS)C(=O)N[C@@H](C)C(=O)N[C@@H](CS)C(=O)N[C@H](C(N)=O)[C@@H](C)O)[C@@H](C)O)[C@@H](C)O)[C@@H](C)O)C(C)C (H-R[Ahx]RPRPYSPRPTSHPRPIRVCTCTTACACT-NH2) | > 64 µg/mL | > 64 µg/mL | > 64 µg/mL | 8 to 16 µg/mL | > 64 µg/mL | < 1% | > 64 µg/mL | 64 µg/mL | > 64 µg/mL | > 64 µg/mL | > 64 µg/mL | – | – | –
3 | CO/N=C(\C(=O)N[C@@H]1C(=O)N2C(C(=O)[O-])=C(C[N+]3(C)CCCC3)CS[C@H]12)c1csc(N)n1 | – | – | – | > 256 µg/mL | – | – | 2 µg/mL | – | 16 µg/mL | – | – | – | – | –
4 | C[C@@H](O)[C@H]1C(=O)N2C(C(=O)O)=C(SCCNC=N)C[C@H]12 [IMIPENEM ANHYDROUS] | – | – | – | 32 µg/mL | – | – | 2 µg/mL | – | 4 µg/mL | 0.5 µg/mL | – | – | – | –
5 | CN(C)c1cc(NC(=O)CNC(C)(C)C)c(O)c2c1C[C@H]1C[C@H]3[C@H](N(C)C)C(O)=C(C(N)=O)C(=O)[C@@]3(O)C(O)=C1C2=O [TIGECYCLINE] | – | – | – | 2 µg/mL | – | – | 16 µg/mL | – | 0.5 µg/mL | 0.5 µg/mL | – | – | – | –
6 | CN(C)[C@@H]1C(O)=C(C(N)=O)C(=O)[C@@]2(O)C(O)=C3C(=O)c4c(O)cccc4[C@@](C)(O)[C@H]3C[C@@H]12 [TETRACYCLINE] | – | – | – | > 256 µg/mL | – | – | 8 µg/mL | – | 16 µg/mL | 64 µg/mL | – | – | – | –
7 | GENTAMICIN | – | – | – | – | – | – | – | – | – | – | – | 2 µg/mL | 2 µg/mL | > 64 µg/mL
8 | CC[C@H](C)[C@H](NC(=O)[C@H](CCCCN)NC(=O)[C@H]([C@@H](C)CC)N(C(=O)[C@H](CCCNC(=N)N)NC(=O)CCCCCNC(=O)[C@@H](N)CCCNC(=N)N)C(=O)[C@H](CCCNC(=N)N)NC(=O)CCCCCNC(=O)[C@@H](N)CCCNC(=N)N)C(=O)N[C@@H](CC(C)C)C(=O)N[C@@H](Cc1ccccc1)C(=O)N[C@@H](CCC(N)=O)C(=O)N[C@@H](CC(N)=O)C(=O)N[C@@H](CCCNC(=N)N)C(=O)N[C@@H](CCCNC(=N)N)C(=O)N[C@@H](CCSC)C(=O)N[C@@H](CCCCN)C(=O)N[C@@H](Cc1c[nH]c2ccccc12)C(=O)N[C@@H](CCCCN)C(=O)N[C@@H](CCCCN)C(=O)N[C@@H](CS)C(=O)N[C@H](C(=O)N[C@@H](CS)C(=O)N[C@@H](C)C(=O)N[C@H](C(=O)N[C@@H](C)C(=O)N[C@@H](CS)C(=O)N[C@H](C(=O)N[C@@H](CS)C(=O)N[C@H](C(N)=O)[C@@H](C)O)[C@@H](C)O)[C@@H](C)O)[C@@H](C)O (X3-KILFQNRRMKWKKCTCATACTCT-NH2) | 16 µg/mL | 16 µg/mL | 32 µg/mL | > 64 µg/mL | 16 µg/mL | < 1% | 32 µg/mL | 8 µg/mL | > 64 µg/mL | ≥ 64 µg/mL | > 64 µg/mL | – | – | –
9 | CC[C@@H](C)[C@@H](NC(=O)[C@H]1CCCN1C(=O)[C@@H](CCCNC(=N)N)NC(=O)[C@H]1CCCN1C(=O)[C@@H](Cc1cnc[nH]1)NC(=O)[C@@H](CO)NC(=O)[C@H](NC(=O)[C@H]1CCCN1C(=O)[C@@H](CCCNC(=N)N)NC(=O)[C@H]1CCCN1C(=O)[C@@H](CO)NC(=O)[C@@H](Cc1ccc(O)cc1)NC(=O)[C@H]1CCCN1C(=O)[C@@H](CCCNC(=N)N)NC(=O)[C@H]1CCCN1C(=O)[C@@H](CCCNC(=N)N)NC(=O)CCCCCNC(=O)[C@H](N)CCCNC(=N)N)[C@H](C)O)C(=O)N[C@H](CCCNC(=N)N)C(=O)N[C@@H](C(N)=O)C(C)C | > 64 µg/mL | > 64 µg/mL | > 64 µg/mL | > 64 µg/mL | > 64 µg/mL | < 1% | > 64 µg/mL | > 64 µg/mL | > 64 µg/mL | > 64 µg/mL | > 64 µg/mL | – | – | –
10 | O=C(O)c1cn(C2CC2)c2cc(N3CCNCC3)c(F)cc2c1=O [CIPROFLOXACIN] | – | – | – | > 32 µg/mL | – | – | – | – | 2 µg/mL | > 32 µg/mL | – | – | – | –
11 | C[C@@H](O)[C@H]1C(=O)N2C(C(=O)O)=C(S[C@@H]3CN[C@H](C(=O)N(C)C)C3)[C@H](C)[C@H]12 [MEROPENEM] | – | – | – | > 32 µg/mL | – | – | 0.5 µg/mL | – | 1 µg/mL | 0.125 µg/mL | – | – | – | –
12 | CCN1CCN(C(=O)N[C@@H](C(=O)N[C@@H]2C(=O)N3[C@@H]2SC(C)(C)[C@@H]3C(=O)O)c2ccccc2)C(=O)C1=O [PIPERACILLIN] | – | – | – | > 256 µg/mL | – | – | 8 µg/mL | – | > 256 µg/mL | > 256 µg/mL | – | – | – | –
13 | CC(C)(O/N=C(\C(=O)N[C@@H]1C(=O)N2C(C(=O)[O-])=C(C[n+]3ccccc3)CS[C@H]12)c1csc(N)n1)C(=O)O [CEFTAZIDIME] | – | – | – | 64 µg/mL | – | – | 2 µg/mL | – | > 32 µg/mL | 64 µg/mL | – | – | – | –
14 | CC1(C)S[C@@H]2[C@H](NC(=O)[C@H](N)c3ccccc3)C(=O)N2[C@H]1C(=O)O [AMPICILLIN] | – | – | – | > 256 µg/mL | – | – | > 128 µg/mL | – | > 128 µg/mL | > 256 µg/mL | – | – | – | –
15 | NCC[C@H](O)C(=O)N[C@@H]1C[C@H](N)[C@@H](O[C@H]2O[C@H](CN)[C@@H](O)[C@H](O)[C@H]2O)[C@H](O)[C@H]1O[C@H]1O[C@H](CO)[C@@H](O)[C@H](N)[C@H]1O [AMIKACIN] | – | – | – | 16 µg/mL | – | – | 8 µg/mL | – | 32 µg/mL | 2 µg/mL | – | – | – | –
16 | CO/N=C(\C(=O)N[C@@H]1C(=O)N2C(C(=O)O)=C(COC(C)=O)CS[C@H]12)c1csc(N)n1 [CEFOTAXIME] | – | – | – | > 32 µg/mL | – | – | 16 µg/mL | – | > 32 µg/mL | 16 µg/mL | – | – | – | –
17 | C[C@H]1[C@H](NC(=O)/C(=N\OC(C)(C)C(=O)O)c2csc(N)n2)C(=O)N1S(=O)(=O)O [AZTREONAM] | – | – | – | > 256 µg/mL | – | – | > 16 µg/mL | – | 16 µg/mL | 8 µg/mL | – | – | – | –
